# Legend:
# [1] = target: Phosphatidylinositol 4,5-bisphosphate 3-kinase catalytic subunit beta isoform (Homo sapiens, UniProt P42338); test: Inhibition of human recombinant p110beta
# In short: (§1)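 Recombinant p110/p85 complexes (p110d/p85 commercial; p110a/p85 and p110b/p85 prepared in-house), 0.1 µg enzyme with 10 µg L-α-phosphatidylinositol in Tris-HCl pH 7.4/NaCl/EDTA buffer, 1% DMSO final. 1 h at room temperature, stopped with HCl. Lipids extracted, resolved by TLC, radiolabel quantified. Means of two experiments.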
# [2] = Antiproliferative activity against human NZOV9 cells; type: functional, cell-based
# In short: (§2)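 Early-passage human cancer cell lines grown in alpha-modified MEM with insulin, transferrin, selenite and 5% FBS; 1000 cells per well. Drug added in 10-fold concentration steps up to 20 µM; incubated five days under 5% O2, 5% CO2, 90% N2. [3H]thymidine (0.04 µCi/well) added for the last 6 h, incorporation counted. Duplicates per dose; IC50 from exponential least-squares fit.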
# [3] = target: Phosphatidylinositol 4,5-bisphosphate 3-kinase catalytic subunit alpha isoform (Homo sapiens, UniProt P42336); test: Inhibition of human recombinant p110alpha; in short: as §1
# [4] = target: T1, Phosphatidylinositol 4,5-bisphosphate 3-kinase catalytic subunit delta isoform (Homo sapiens, UniProt O00329); test: Inhibition of human recombinant p110delta; in short: as §1
# T1 sequence (O00329 whole entry): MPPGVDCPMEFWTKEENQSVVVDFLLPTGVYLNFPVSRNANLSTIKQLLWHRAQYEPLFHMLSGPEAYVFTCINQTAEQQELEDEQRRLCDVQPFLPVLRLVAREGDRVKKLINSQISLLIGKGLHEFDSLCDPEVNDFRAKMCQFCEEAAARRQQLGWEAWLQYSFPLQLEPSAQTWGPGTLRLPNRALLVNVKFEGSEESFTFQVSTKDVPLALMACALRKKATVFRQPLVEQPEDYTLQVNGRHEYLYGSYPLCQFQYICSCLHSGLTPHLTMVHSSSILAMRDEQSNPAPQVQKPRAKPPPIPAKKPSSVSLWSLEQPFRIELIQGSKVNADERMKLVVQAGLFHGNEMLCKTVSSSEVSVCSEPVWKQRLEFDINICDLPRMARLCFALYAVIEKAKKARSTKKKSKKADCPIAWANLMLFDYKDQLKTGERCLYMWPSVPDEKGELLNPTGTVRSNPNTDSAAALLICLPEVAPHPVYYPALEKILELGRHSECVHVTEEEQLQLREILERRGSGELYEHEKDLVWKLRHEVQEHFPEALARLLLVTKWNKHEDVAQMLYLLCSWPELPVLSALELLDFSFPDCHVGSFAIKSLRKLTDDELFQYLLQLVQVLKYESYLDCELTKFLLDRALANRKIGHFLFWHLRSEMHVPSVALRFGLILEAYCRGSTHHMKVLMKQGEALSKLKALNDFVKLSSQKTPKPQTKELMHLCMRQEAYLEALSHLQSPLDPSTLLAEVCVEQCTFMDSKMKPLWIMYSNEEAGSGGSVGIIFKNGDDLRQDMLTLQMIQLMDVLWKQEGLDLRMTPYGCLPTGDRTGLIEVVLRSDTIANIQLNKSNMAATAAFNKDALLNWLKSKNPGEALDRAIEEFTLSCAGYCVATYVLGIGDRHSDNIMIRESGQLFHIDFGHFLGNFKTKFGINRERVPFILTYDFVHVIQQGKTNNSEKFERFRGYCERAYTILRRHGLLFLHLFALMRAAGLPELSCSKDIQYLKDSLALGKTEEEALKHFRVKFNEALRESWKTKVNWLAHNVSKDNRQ
# [5] = Antiproliferative activity against human NZB5 cells; type: functional, cell-based; in short: as §2
# Sequence of Phosphatidylinositol 4,5-bisphosphate 3-kinase catalytic subunit beta isoform (P42338 whole entry, canonical isoform): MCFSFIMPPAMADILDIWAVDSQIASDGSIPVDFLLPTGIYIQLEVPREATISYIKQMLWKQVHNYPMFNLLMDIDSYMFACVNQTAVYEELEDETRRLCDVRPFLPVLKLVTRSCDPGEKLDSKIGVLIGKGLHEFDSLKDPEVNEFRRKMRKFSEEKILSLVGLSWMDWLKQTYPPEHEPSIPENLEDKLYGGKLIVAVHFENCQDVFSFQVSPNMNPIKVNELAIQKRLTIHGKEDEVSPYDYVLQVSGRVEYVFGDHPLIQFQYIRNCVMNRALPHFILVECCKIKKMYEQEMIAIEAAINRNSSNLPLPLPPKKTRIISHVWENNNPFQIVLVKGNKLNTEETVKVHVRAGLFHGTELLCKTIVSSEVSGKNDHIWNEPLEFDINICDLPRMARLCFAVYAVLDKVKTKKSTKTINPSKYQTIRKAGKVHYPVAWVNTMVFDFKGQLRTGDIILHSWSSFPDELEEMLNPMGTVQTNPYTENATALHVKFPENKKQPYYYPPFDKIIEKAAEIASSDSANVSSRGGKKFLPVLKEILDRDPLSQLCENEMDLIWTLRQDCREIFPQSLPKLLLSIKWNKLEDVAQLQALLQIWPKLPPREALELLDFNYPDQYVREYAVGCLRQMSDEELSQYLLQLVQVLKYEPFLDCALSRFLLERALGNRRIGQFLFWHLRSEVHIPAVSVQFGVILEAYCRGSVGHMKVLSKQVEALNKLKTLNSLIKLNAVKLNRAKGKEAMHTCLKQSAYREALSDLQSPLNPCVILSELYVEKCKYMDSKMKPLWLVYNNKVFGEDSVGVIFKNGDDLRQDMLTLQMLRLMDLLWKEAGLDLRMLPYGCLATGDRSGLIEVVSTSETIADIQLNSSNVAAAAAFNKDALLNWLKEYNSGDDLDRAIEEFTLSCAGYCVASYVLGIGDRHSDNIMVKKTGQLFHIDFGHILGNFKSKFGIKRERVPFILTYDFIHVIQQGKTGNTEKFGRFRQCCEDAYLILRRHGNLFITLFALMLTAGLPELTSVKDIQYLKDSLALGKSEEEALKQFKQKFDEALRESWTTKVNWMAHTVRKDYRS
# Sequence of Phosphatidylinositol 4,5-bisphosphate 3-kinase catalytic subunit alpha isoform (P42336 whole entry, canonical isoform): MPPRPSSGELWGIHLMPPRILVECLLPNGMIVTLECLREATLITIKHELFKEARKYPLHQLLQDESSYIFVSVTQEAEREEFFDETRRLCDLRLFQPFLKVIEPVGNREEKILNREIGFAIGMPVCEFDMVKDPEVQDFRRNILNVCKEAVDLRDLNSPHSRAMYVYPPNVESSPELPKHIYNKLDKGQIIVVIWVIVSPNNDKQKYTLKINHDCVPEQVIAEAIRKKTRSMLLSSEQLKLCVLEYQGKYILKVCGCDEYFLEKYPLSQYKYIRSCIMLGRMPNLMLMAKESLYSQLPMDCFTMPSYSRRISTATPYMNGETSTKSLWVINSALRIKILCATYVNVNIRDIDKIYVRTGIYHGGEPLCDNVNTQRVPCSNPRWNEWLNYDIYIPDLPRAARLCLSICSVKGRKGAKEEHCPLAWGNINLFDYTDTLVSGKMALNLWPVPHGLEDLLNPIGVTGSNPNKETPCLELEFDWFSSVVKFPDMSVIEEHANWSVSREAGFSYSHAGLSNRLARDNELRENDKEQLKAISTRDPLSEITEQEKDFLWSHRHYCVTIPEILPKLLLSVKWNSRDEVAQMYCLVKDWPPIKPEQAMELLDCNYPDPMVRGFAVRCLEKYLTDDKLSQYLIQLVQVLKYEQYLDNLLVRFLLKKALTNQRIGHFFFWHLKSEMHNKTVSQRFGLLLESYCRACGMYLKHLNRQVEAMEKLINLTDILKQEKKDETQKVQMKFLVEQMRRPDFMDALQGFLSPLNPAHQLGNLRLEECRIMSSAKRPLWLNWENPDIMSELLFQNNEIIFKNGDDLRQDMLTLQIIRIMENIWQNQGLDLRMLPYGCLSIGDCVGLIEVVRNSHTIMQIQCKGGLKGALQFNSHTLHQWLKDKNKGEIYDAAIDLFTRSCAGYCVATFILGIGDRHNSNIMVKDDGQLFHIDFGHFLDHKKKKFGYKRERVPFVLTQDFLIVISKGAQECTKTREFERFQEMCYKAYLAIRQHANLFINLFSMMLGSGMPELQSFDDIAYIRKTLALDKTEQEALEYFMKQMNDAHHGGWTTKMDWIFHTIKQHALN
IC50 [1] [µM],IC50 [3] [µM],IC50 [4] [µM],Compound,IC50 [2] [µM],IC50 [5] [µM]
> 10,5,> 10,Cc1ccc([N+](=O)[O-])cc1S(=O)(=O)N(C)/N=C/c1onc2ccccc12,3.3,3.9
> 10,> 10,> 10,Cc1ccc([N+](=O)[O-])cc1S(=O)(=O)N(C)/N=C/c1cccc2ccccc12,> 20,> 20
> 10,0.86,5.4,Cc1ccc([N+](=O)[O-])cc1S(=O)(=O)N(C)/N=C/c1cnc2ccccn12,0.68,0.35
> 10,> 10,> 10,Cc1ccc([N+](=O)[O-])cc1S(=O)(=O)N(C)/N=C/c1cnc2ccccc2c1,6,3
> 10,> 10,> 10,Cc1ccc([N+](=O)[O-])cc1S(=O)(=O)N(C)/N=C/c1csc2ccccc12,> 20,> 20
> 10,> 10,> 10,Cc1ccc([N+](=O)[O-])cc1S(=O)(=O)N(C)/N=C/c1coc2ccccc12,8.5,12
> 10,> 10,> 10,Cc1ccc([N+](=O)[O-])cc1S(=O)(=O)N(C)/N=C/c1cncc2c(Br)cccc12,12,5.7
> 10,> 10,> 10,Cc1ccc([N+](=O)[O-])cc1S(=O)(=O)N(C)/N=C/c1cncc2cc(Br)ccc12,11,6.6
> 10,> 10,> 10,Cc1ccc([N+](=O)[O-])cc1S(=O)(=O)N(C)/N=C/c1ncn2ccccc12,–,3.3
> 10,> 10,> 10,Cc1ccc([N+](=O)[O-])cc1S(=O)(=O)N(C)/N=C/c1ncc2ccccn12,1.2,2.1
> 10,0.8,3.6,Cc1ccc([N+](=O)[O-])cc1S(=O)(=O)N(C)/N=C/c1cncc2ccccc12,0.5,0.89
> 10,> 10,> 10,Cc1ccc([N+](=O)[O-])cc1S(=O)(=O)N(C)/N=C/c1cn(C)c2ccccc12,> 20,15
> 10,2.3,> 10,Cc1ccc([N+](=O)[O-])cc1S(=O)(=O)N(C)/N=C/c1ccnc2ccccc12,0.8,1.5
–,–,–,Cc1ccc([N+](=O)[O-])cc1S(=O)(=O)N(C)/N=C/c1cnc2ccc(Br)cn12,–,0.069
> 10,> 10,> 10,Cc1ccc([N+](=O)[O-])cc1S(=O)(=O)N(C)/N=C/c1cnc2n1CCCC2,10,10
> 10,2.2,9,Cc1ccc([N+](=O)[O-])cc1S(=O)(=O)N(C)/N=C/c1cncc2ccc(Br)cc12,4.2,5.1

Compound,IC50 [1] [µM],IC50 [3] [µM],IC50 [4] [µM],IC50 [2] [µM],IC50 [5] [µM]
Cc1ccc([N+](=O)[O-])cc1S(=O)(=O)N(C)/N=C/c1cncn1C,> 10,> 10,> 10,> 20,> 20
